The campaign covered roughly 190,000 compounds. About 1,300 (0.68%) were called active. The list comes from a sample in which actives are over-represented; it also holds similar structures and randomly drawn compounds. A number with no mark means an inactive call.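 Rule for the calls: active = primary screen inhibition at 20 µM above a set limit (cut at about 50% in these data); inactive = the rest.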
system: diaphorase (Clostridium kluyveri); assay: compounds blocking diaphorase resazurin reduction – biochemical, uHTS, resorufin fluorescence, counter-screen for diaphorase-coupled primary assays, primary screen (AID 1217);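 note: plate controls were DMSO with full reaction for no effect and wells lacking NADH for full effect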; conditions: diaphorase resazurin-to-resorufin fluorescence, NADH, 16 min; at 20 µM; hits give high values; bacterial (C. kluyveri) enzyme, not human
Procedure, shortened: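 System: Diaphorase enzyme from Clostridium kluyveri | Amount: Enzyme working solution with 0.14 U/mL diaphorase | Benchmarks: No-NADH positive control and DMSO neutral control | Signal: Fluorescence of resorufin formed from resazurin, Ex 544/Em 590 nm | Schedule: 16-min room-temperature incubation before reading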

| SMILES | inhibition |
| --- | --- |
| COC(=O)c1ccc(CSc2nc3ccccc3c(=O)n2-c2cccc(OC)c2)o1 | 39.9% |
| FC(F)(F)c1cccc(N/N=C/c2ccccc2)c1 | 23.2% |
| CCSC1=NCCN1S(=O)(=O)c1ccc(F)cc1 | -9.8% |
| C/C(=C\c1ccco1)C1Nc2cccc3cccc(c23)N1 | 69.5% (active) |
| CCn1c(=O)cc(O)c2ccccc21 | 8.6% |
| Cc1cc(C)cc(OCc2nnc(SCC(=O)Nc3ccccc3)o2)c1 | 8.2% |
| O=C(Cn1nnc(-c2ccccc2)n1)NCc1ccc2c(c1)OCO2 | -5.8% |
| Cc1ccc2[nH]c(=O)c(-c3nc4c(C)cccn4c3NCc3ccco3)cc2c1 | 51.5% (active) |
| CCc1cc(C(N)=O)c(NC(=O)c2ccc(OC)cc2)s1 | 21.1% |
| CC(=O)n1cc([C@H]2C=C(C(=O)N3CCOCC3)O[C@@H](OCc3ccc(CO)cc3)C2)c2ccccc21 | -0.6% |
| Cc1ccccc1N/N=C/c1ccc(N2CCOCC2)cc1 | 13.9% |
| CC(=O)NC(Cc1ccccc1)C(=O)NC1CCN(c2ncccc2[N+](=O)[O-])CC1 (stereo unspecified) | 15.7% |
| C(=C\c1ccccc1)/CSc1nnc(-c2cccnc2)n1Cc1ccco1 | 53.4% (active) |
| COC(=O)c1ccc(C(=O)OC)c(NC(=S)N2CCN(c3ccc(F)cc3)CC2)c1 | 11.5% |
| O=c1[nH]c2ccccc2n2c(-c3ccccc3)nnc12 | 66.5% (active) |
| COc1ccc(S(=O)(=O)Nc2ccc(O)c(Sc3nc4ccccc4s3)c2)cc1 | 24.7% |
| CC(C)c1ccc(/C=C/C(=O)NNC(=O)c2cccnc2)cc1 | 6.9% |
| CCn1c(O)c(N=NC(=O)c2cccc(S(=O)(=O)N3CCCCC3)c2)c2ccccc21 | 29.2% |
| O=C(CCn1ccc([N+](=O)[O-])n1)Nc1nccs1 | 9.2% |
| OCCC1CN(Cc2cccn2-c2nccs2)CCN1CCc1ccccc1 (stereo unspecified) | 18.5% |
| CC(=O)c1ccc(N2CCN(CC(=O)Nc3ccccc3N3CCOCC3)CC2)cc1 | 4% |
| Cc1ccc(S(=O)(=O)CC(=O)Nc2c(C)n(C)n(-c3ccccc3)c2=O)cc1 | -0.5% |
| COCCN(C(=O)CCC(=O)Nc1nccs1)C(C(=O)NC(C)(C)C)c1ccc(Cl)cc1 (stereo unspecified) | 10.1% |

| SMILES | inhibition |
| --- | --- |
| O=C(CSc1nnc(-c2cccnc2)n1Cc1ccco1)c1ccc(Cl)c(Cl)c1 | 4% |
| Cc1ccc(NC(=O)CSc2nnc(CNC(=O)c3ccccc3F)o2)cc1 | -12.4% |
| N/C(=N\OC(=O)Cc1ccccc1[N+](=O)[O-])c1ccc(Br)cc1 | 23.2% |
| CCOc1ccc2[nH]c(=O)c(C(c3nnnn3CCOC)N3CCOCC3)cc2c1 (stereo unspecified) | 5.8% |
| CC(C)CC(=O)NC(=S)NNC(=O)c1cccc([N+](=O)[O-])c1 | 58.7% (active) |
| O=C(NCc1ccccn1)c1cc(-c2ccccc2Cl)on1 | 4.9% |
| Cc1cccc(C2c3[nH]c4ccccc4c3CCN2C(=O)c2cc(-c3cccn3C)n[nH]2)n1 (stereo unspecified) | 37% |
| Cc1ccc(NC(=O)c2sc3nc(N)c(C#N)cc3c2N)cc1 | 18.4% |
| O=C(OCC(=O)N1CCOCC1)c1ccc(N2CCOCC2)c([N+](=O)[O-])c1 | 3.6% |
| CN1C(=O)C(CC(=O)Nc2ccccc2)S/C1=N/c1nccs1 (stereo unspecified) | -11.3% |
| S=c1[nH]nc(-c2cccs2)n1/N=C/c1cccs1 | 51.3% (active) |
| CC(=O)Nc1ccc(OCC(=O)NCc2ccc(C)cc2)cc1 | 11.1% |
| CC(=O)C1=C(O)C(=O)N(c2cccnc2)C1c1ccc([N+](=O)[O-])cc1 (stereo unspecified) | 9.5% |
| C/C(=N\N1CCN(Cc2ccc(C)cc2)CC1)c1ccco1 | 3.3% |
| CCN(CC)c1ccc2cc(C(=O)O)c(=O)oc2c1 | 11.2% |
| COCCCNC(=S)NC(=O)c1ccc([N+](=O)[O-])cc1 | 9.4% |
| O=C(Cc1ccc(-n2c(=O)[nH]c3ccccc3c2=O)cc1)N1CCN(c2cccc(Cl)c2)CC1 | 19.4% |
| C#Cc1ccc([C@@H]2C=C(C(=O)O)O[C@H](OCCCCO)C2)cc1 | 15% |
| CN(CC#CCC(c1ccccc1)c1ccccc1)C(C)(C)C | 17.9% |
| CCCCNC(=O)c1ccc(-n2c(=S)[nH]c3ccccc3c2=O)cc1 | 6.2% |
| O=C(CCN1C(=O)c2ccccc2C1=O)NCCCn1ccnc1 | -0.3% |
| CCN(CC)S(=O)(=O)c1cccc(-c2n[nH]c(=S)n2/N=C/c2ccc(C(=O)OC)cc2)c1 | 66.5% (active) |
| C=CCOc1c(CNn2cn[nH]c2=S)cccc1OC | 39.3% |

| SMILES | inhibition |
| --- | --- |
| COc1cccc(C(=O)Oc2cc(C)[nH]c(=O)c2[N+](=O)[O-])c1 | 15.4% |
| O=C(CSc1nnc(-c2cccnc2)n1Cc1ccco1)c1ccc(Cl)cc1 | 16.4% |
| COc1cccc(-c2ccc(C#N)c(SCC(=O)NCCc3ccc(Cl)cc3)n2)c1 | 7% |
| C(=N/Nc1cc(N2CCOCC2)nc(N2CCOCC2)n1)/c1ccccc1 | 65.9% (active) |
| Cc1cc(C)cc(NC(=O)Cn2cnc3c(nnn3Cc3ccc(F)cc3)c2=O)c1 | 1.8% |
| CCN(CC)c1ccc(/C=N/Nc2nc(C)cc(C)n2)c(O)c1 | 42.2% |
| Cc1cc(C)c2c(-n3cccc3)c(NC(=O)OCc3ccccc3)sc2n1 | 18.4% |
| CC(C)N1CCC(N2CCN(Cc3cccnc3)CC2CCO)CC1 (stereo unspecified) | -0.8% |
| CCCCN(C)C(=O)c1ccc2c(c1)N(CC)C(=O)c1ccccc1S2(=O)=O | 4.6% |
| COc1ccc2c(c1)C(C)=CC(C)(C)N2C(=O)CNCc1ccc2c(c1)OCO2 | 34.2% |
| Cc1ccnc(N2CCC(C(=O)NC3CCCCCC3)CC2)n1 | 0.8% |
| Cc1ccc(N(C(=O)Cc2cccs2)C2C=CS(=O)(=O)C2)cc1Cl (stereo unspecified) | 12.1% |
| O=c1[nH]n2c(=O)c3c([nH]c2c1N=Nc1ccccc1)CCC3 | 20.3% |
| COc1ccc(-c2csc(Nc3ccccn3)n2)cc1 | 10.1% |
| Cc1ccc(S(=O)(=O)N/N=C\c2cc3c(cc2[N+](=O)[O-])OCO3)cc1 | 37.8% |
| Cc1nn2c3ccccc3nc2n(C)c1=O | 15.5% |
| O=C1OCC2=C1C(c1ccccc1)CC(=O)N2c1cccc(F)c1 (stereo unspecified) | -4.2% |
| CCOC(=O)C1(CC2CCCCO2)CCN(Cc2nc(-c3cccs3)oc2C)CC1 (stereo unspecified) | 56.2% (active) |
| O=C(CSc1nc2ccccc2[nH]1)Nc1nc(-c2ccccc2)c(-c2ccccc2)o1 | 12.3% |
| COc1ccc(-c2csc(Nc3ccc(O)cc3)n2)cc1 | -2.2% |
| Cc1nc2sc(C(=O)c3ccccc3)c(N)c2c2c1CCCC2 | 28.7% |
| COc1cc(/C=N/n2c(C)n[nH]c2=S)ccc1OCc1ccccc1 | 32% |
| CCC1CCCCN1C(=O)CSc1nc2c(c(=O)n(C)c(=O)n2C)n1C (stereo unspecified) | 6.8% |

| SMILES | inhibition |
| --- | --- |
| O=C(O)/C=C/c1cn(Cc2ccccc2)nc1-c1cccs1 | 9.8% |
| OCCC1CN(Cc2cccc(OC3CCCC3)c2)CCN1Cc1ccsc1 (stereo unspecified) | 8.6% |
| COc1ccccc1C1=Nc2cccc3cccc(c23)N1 | 63.5% (active) |
| COCCNC(=O)Nc1ccc2nc(-c3ccco3)c(-c3ccco3)nc2c1 | 70.2% (active) |
| O=C(CSc1n[nH]c(-c2cccnc2)n1)Nc1ccnc2ccccc12 | 54% (active) |
| COC(=O)C[n+]1cccc2ccccc21 | 2.1% |
| Cc1[nH]n(-c2ccccc2)c(=O)c1/C=N/NC(=O)c1ccoc1C | 50.1% (active) |
| Cc1csc(NC(=O)NC2(C(F)(F)F)Oc3ccccc3O2)n1 | 38.6% |
| COc1cccc(-n2cc(C(=O)O)c3ccccc3c2=O)c1 | 6.7% |
| O=C(CN1CCOCC1)Nc1c(-c2ccccc2)c2cc(Br)ccc2[nH]c1=O | 12.8% |
| Cn1cnnc1SCc1nnc(-c2ccccc2Br)o1 | 4.8% |
| Cc1cc(C)c2c(n1)sc1c(=O)n(-c3ccccc3)c(=O)[nH]c12 | 59.3% (active) |
| O=C(COC(=O)/C=C/c1ccc(S(=O)(=O)N2CCCCCC2)cc1)NCc1ccccc1Cl | 7.9% |
| COc1cc2sc(C)nc2cc1C | 6% |
| CCOC(=O)N1CCN(C(=O)Cc2ccc(-n3c(=S)[nH]c4ccccc4c3=O)cc2)CC1 | 51.3% (active) |
| CCNCc1cc2cc(C)ccc2[nH]c1=O | 20% |
| C=CCOc1cccc(CNn2cn[nH]c2=S)c1 | 14% |
| COCCN(CCOC)S(=O)(=O)c1ccc(/C(O)=C(\C#N)c2nc3ccccc3[nH]2)cc1 | 5.6% |
| CCN1CCN(C(c2cccnc2)c2cc(Cl)c3cccnc3c2O)CC1 (stereo unspecified) | 54.7% (active) |
| CCN(CC)c1ccc(C(=O)N/N=C/c2ccc(N3CCOCC3)cc2)cc1 | 14.2% |
| O=C(OCC1O[C@@H](OC(=O)c2cc(O)c(O)c(O)c2)[C@@H](OC(=O)c2cc(O)c(O)c(O)c2)[C@@H](OC(=O)c2cc(O)c(O)c(O)c2)[C@@H]1OC(=O)c1cc(O)c(O)c(O)c1)c1cc(O)c(O)c(O)c1 (stereo partly specified) | 71.3% (active) |
| COc1ccc(OC)c2[nH]c(=O)c(CCNC(=O)C(=O)c3c[nH]c4ccccc34)cc12 | 66.1% (active) |
